# Source: PubChem
# Shown are actives, neighbours in structure and some others; about 2.5% of the full set was active somewhere.
# PglD inh = PglD (C. jejuni) enzyme inhibition; purified PglD enzyme, DTNB colorimetric CoA detection; inhibition, % at 12.5 µM; 0.098% of 360,000 active; AID 602405; in the data active = inhibition above about 16%, passing the limit was not always enough; inconclusive = no clear call, values can overlap the other calls
# ERAP1 HTS inh = blocks human ERAP1 aminopeptidase activity; 0.15% of 340,000 active; recombinant ERAP1, Leu-AMC fluorescence, 60 min; inhibition, % at 10.7 µM; Q9NZ08;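 active = mean replicate inhibition of at least 30%, or all replicates individually reaching that 30% level; inactive = mean below 30% and not every replicate reaching it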;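 note: 0% = neutral control wells and 100% = L-leucinethiol positive control wells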
# E-sel inducer = induces E-selectin expression in human endothelial cells; P16581; HUVEC E-selectin immunofluorescence imaging; normalized: neutral wells 0, TNF-alpha wells 100; activation, % at 7.58 µM; 0.37% of 260,000 active; AID 686992;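 active = mean E-selectin-positive cell signal at least 10% of the positive control, reached in at least 60% of replicates, without over 20% cell loss; inconclusive = no rule given, readout overlaps actives, possibly toxicity-flagged; inactive = the rest, including those meeting only one limit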
# Target sequence (P16581 whole entry, looked up): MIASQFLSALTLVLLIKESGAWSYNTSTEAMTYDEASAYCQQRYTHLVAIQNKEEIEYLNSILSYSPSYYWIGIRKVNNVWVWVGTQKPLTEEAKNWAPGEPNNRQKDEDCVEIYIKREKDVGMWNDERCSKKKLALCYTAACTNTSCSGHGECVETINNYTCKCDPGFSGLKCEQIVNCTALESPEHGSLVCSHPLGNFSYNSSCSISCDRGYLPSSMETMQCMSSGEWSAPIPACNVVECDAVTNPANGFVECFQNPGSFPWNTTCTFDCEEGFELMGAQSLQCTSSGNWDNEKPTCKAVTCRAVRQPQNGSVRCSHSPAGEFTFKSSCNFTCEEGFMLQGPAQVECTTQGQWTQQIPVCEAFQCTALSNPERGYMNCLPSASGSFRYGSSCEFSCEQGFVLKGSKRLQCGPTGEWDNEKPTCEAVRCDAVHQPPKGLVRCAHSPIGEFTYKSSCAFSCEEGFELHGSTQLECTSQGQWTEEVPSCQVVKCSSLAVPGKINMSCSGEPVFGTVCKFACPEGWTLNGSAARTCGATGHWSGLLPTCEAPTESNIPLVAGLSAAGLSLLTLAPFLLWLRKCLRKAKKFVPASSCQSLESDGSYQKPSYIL
#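 assay system = HUVEC, human umbilical vein endothelial cells | input = 3,000 HUVEC seeded per well | medium = EGM-2 growth medium on 0.1% gelatin-coated wells | dosing = one compound dose added by pin transfer | signal = immunofluorescence imaging | read-out basis = % PE-positive cells | control set = TNF-alpha, DMSO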
# DENV2 CPE rescue = DENV2-induced cell death inhibition; DENV2-infected cells, cytopathic effect rescue, plate reader; AID 651640; CPE inhibition, % at 9.99 µM; 1.7% of 350,000 active; in the data active = CPE inhibition above about 20%, passing the limit was not always enough; inconclusive = no clear call, values can overlap the other calls; tested in BHK-21 cells;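 note: 0% = median of neutral control wells and 100% = median of positive control wells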
# SIRT5 inh = blocks human SIRT5 desuccinylation of peptide. 1.1% of 330,000 active. AID 652115. inhibition, % at 15 µM. Q9NXA8. Purified SirT5, succinyl-peptide AMC, trypsin-coupled fluorescence; in the data active = inhibition above about 15%; inconclusive = no clear call, values can overlap the other calls
# * = called active by the depositor; ? = inconclusive; / = no result given.
SMILES,PglD inh,ERAP1 HTS inh,E-sel inducer,DENV2 CPE rescue,SIRT5 inh
O=C(Nc1ccc2c(c1)[C@H]1C[C@@H](CC(=O)N3CCc4ccccc4C3)O[C@@H](CO)[C@H]1O2)Nc1ccccc1F,7,0,0,-5,1
CC(C)CCN1C(=O)c2ccccc2C1c1nnnn1-c1ccc2c(c1)OCCO2 (stereo unspecified),/,/,4,-2,25*
O=C(C[C@@H]1CC[C@@H]2[C@H](COC[C@H](O)CN2C(=O)Nc2ccccc2)O1)NCCCN1CCOCC1,1,0,0,-1,-1
CCOC(=O)c1ccc(NC(=S)NCCCn2ccnc2)cc1,-3,-3,3,0,-4
O=C(Nc1ccccc1C(F)(F)F)C(O)(c1ccccc1)C1CCCCC1 (stereo unspecified),7,-3,0,50*,/
CCC(CC)CN1CCC(CN2C(=O)C(=O)NC[C@@H]2[C@@H](C)CC)CC1,-2,2,-1,-14,-3
Cc1ccc(NC(=O)N2CCN(C(=O)c3ccco3)CC2)cc1Cl,0,-3,0,38*,-1
COc1ccc(NC(=O)Nc2cccc3c2O[C@H](CN(C)Cc2ccc(C(=O)Nc4ccccc4N)cc2)[C@H](C)CN([C@H](C)CO)C3=O)cc1,-3,-2,34*,-6,3
N#C[C@@H]1[C@H](c2ccc(C3=CCCCC3)cc2)[C@H](CO)N1C(=O)C1CCOCC1,-2,-2,0,30*,-1
Cc1nc2ccccc2n1C(c1cccnc1)c1nc2ccccc2[nH]1 (stereo unspecified),/,-2,0,38*,/
Cc1ccc(S(=O)(=O)N2CCOCC2)cc1C(=O)NC1CCCC1,-1,-4,31*,3,0
Cc1noc(C)c1S(=O)(=O)Nc1ccc2c(c1)C(=O)N([C@@H](C)CO)C[C@H](C)[C@H](CN(C)C(=O)CCC(F)(F)F)OCCCC[C@H](C)O2,1,0,0,34*,6
CO[C@H](CN(C)C(=O)c1ccccc1F)[C@@H](C)CN([C@@H](C)CO)S(=O)(=O)c1ccc(C)cc1,2,0,0,5,-2
CCCS(=O)(=O)N1CCN=C1SCc1cccnc1,/,-3,/,2,-3
O=C(COC(=O)c1ccc([N+](=O)[O-])s1)NCCc1ccccc1,4,3,/,/,2
O=C(NCC[C@@H]1CC[C@H](NC(=O)c2ccccc2F)[C@H](CO)O1)c1ccc2c(c1)OCO2,-2,0,0,-3,4
COc1cc2c(cc1OC)C(C)N(C(=O)Cn1ncc3c1-c1cc(C)ccc1OC3)CC2 (stereo unspecified),0,1,/,70*,/
Cc1cc(F)ccc1-c1cc(C(=O)NCc2ccco2)[nH]n1,19,-5,1,57*,/
O=C(C[C@@H]1CC[C@H](NS(=O)(=O)c2ccc(F)cc2)[C@H](CO)O1)N1CCN(c2ccccc2)CC1,0,1,0,0,20*
CC(=O)N1[C@H](CO)[C@H](c2ccc(C3=CCCCC3)cc2)[C@@H]1CNC(=O)CN(C)C,-1,/,0,-10,5
CCC(C)N1C(=O)N(C)C2NC(=O)NC21 (stereo unspecified),/,-2,/,2,25*
C[C@H]1CCCCO[C@H](CN(C)C(=O)Nc2ccc(C(F)(F)F)cc2)[C@@H](C)CN([C@@H](C)CO)C(=O)c2cc(NC(=O)Cc3ccccc3)ccc2O1,3,/,0,14,/
COc1ccc(NS(=O)(=O)c2cccc(C(=O)N3CCCC(C)C3)c2)cc1 (stereo unspecified),0,2,/,-1,19*
COc1ccc(-n2c(=S)[nH]c3ncccc3c2=O)cc1,/,/,-1,9,15*
Cc1cc(NC(=O)c2ccc(C#N)cc2)n(-c2ccccn2)n1,/,-4,/,-6,-5
O=C(/C=C(\Nc1cccc(C(F)(F)F)c1)c1ccccc1)c1ccccc1,/,-1,0,1,/
O=C(C1CCCCC1)N1C[C@H](n2cc(-c3ccc(F)cc3)nn2)[C@@H](O)C[C@@H]1c1ccccc1,-3,-6,0,15,2
